# According to ChEMBL document CHEMBL4414632, “Design, Synthesis, and Biological Evaluation of Novel Indoles Targeting the Influenza PB2 Cap Binding Region” (J Med Chem, 2019):
# Activity calls are given as the source filed them. The calls are words filed in the database; no cut-off is given here.
# How the values were obtained:
# [1] = Displacement of gamma-[6-aminohexyl]-GTP-biotin from Influenza A virus A/Victoria/3/1975 (H3N2) N-terminal 6His-tagged PB2 (320 to 484 residues) expressed in Escherichia coli incubated for 1 hr by TR-FRET assay
# [2] = target: Glycogen synthase kinase-3 beta (Homo sapiens) (UniProt P49841); assay: Inhibition of GSK3beta (unknown origin) at 1 uM
# [3] = Displacement of gamma-[6-aminohexyl]-GTP-biotin from Influenza B virus B/Brisbane/60/2008 C-terminal 6His-tagged PB2 (320 to 484 residues) expressed in Escherichia coli incubated for 1 hr by TR-FRET assay
# Influenza A virus [4] = assay: Antiviral activity against Influenza A virus (A/Puerto Rico/8/34(H1N1)) infected in human A549 cells assessed as reduction in virus neuraminidase level incubated for 24 hrs by fluorescence based assay; format: functional, organism-based; settings: A/Puerto Rico/8/1934(H1N1), A549, 24 h
# Summary of the method: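 A549 cells, 6,000/well, seeded onto compound (nine four-fold dilutions) in Ham's F12 with 2% FBS, 1% Hepes, gentamycin, 24 h at 37°C, 5% CO2; then infected with A/Puerto Rico/8/34 at MOI 1 for further 24 h.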
# Influenza A virus [5] = assay: In vivo antiviral activity against Influenza A virus (A/Puerto Rico/8/34(H1N1)) infected in BALB/c mouse assessed as survival rate at 30 mg/kg, po administered bid for 10 days after 48 hrs post infection and observed for 21 days relative to control; format: functional, A/Puerto Rico/8/1934(H1N1)
# [6] = Therapeutic index, ratio of CC50 for dog MDCK cells to IC50 for Influenza A virus A/[…]/3/1975 (H3N2); format: toxicity; settings: read-out: Ratio CC50/IC50
# Influenza A virus [7] = assay: Antiviral activity against Influenza A virus (A/Taiwan/1/1986(H1N1)) infected in MDCK cells assessed as reduction in virus-induced cytopathic effect by measuring ATP level incubated for 24 hrs by ATPlite luminescence assay; format: functional, organism-based
# [8] = Therapeutic index, ratio of CC50 for dog MDCK cells to IC50 for Influenza A virus (A/Taiwan/1/1986(H1N1)); format: toxicity; settings: read-out: Ratio CC50/IC50
# Influenza A virus [9] = assay: Antiviral activity against Influenza A virus A/[…]/3/1975 (H3N2) infected in MDCK cells assessed as reduction in virus-induced cytopathic effect by measuring ATP level incubated for 24 hrs by ATPlite luminescence assay; format: functional, organism-based
# [10] = Therapeutic index, ratio of CC50 for human A549 cells to IC50 for Influenza A virus (A/Puerto Rico/8/34(H1N1)); format: toxicity; settings: read-out: Ratio CC50/IC50
# Influenza A virus [11] = assay: In vivo antiviral activity against Influenza A virus (A/Puerto Rico/8/34(H1N1)) infected in BALB/c mouse assessed as survival rate at 10 mg/kg, po administered bid for 10 days after 48 hrs post infection and observed for 21 days relative to control; format: functional, A/Puerto Rico/8/1934(H1N1)
# Chain of Glycogen synthase kinase-3 beta (Homo sapiens) (P49841 whole entry, looked up, the tested form may be a part): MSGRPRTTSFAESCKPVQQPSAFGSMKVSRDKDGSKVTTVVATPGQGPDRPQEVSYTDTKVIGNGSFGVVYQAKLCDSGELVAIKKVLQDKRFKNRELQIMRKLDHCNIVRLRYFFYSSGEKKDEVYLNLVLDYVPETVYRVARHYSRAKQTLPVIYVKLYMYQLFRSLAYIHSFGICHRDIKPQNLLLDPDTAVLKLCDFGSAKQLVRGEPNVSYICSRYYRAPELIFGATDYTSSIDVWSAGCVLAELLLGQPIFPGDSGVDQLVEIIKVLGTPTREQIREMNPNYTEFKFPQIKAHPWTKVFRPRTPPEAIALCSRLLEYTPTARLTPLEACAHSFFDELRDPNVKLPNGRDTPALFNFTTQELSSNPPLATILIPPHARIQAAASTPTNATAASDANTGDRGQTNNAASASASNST
Compound,IC50 [1] [nM],inhibition [2],IC50 [3] [nM],IC50 (Influenza A virus [4]) [nM],Activity (Influenza A virus [5]) [%],selectivity ratio [6],IC50 (Influenza A virus [7]) [nM],selectivity ratio [8],IC50 (Influenza A virus [9]) [nM],selectivity ratio [10],Activity (Influenza A virus [11]) [%]
O=C(O)[C@H]1C2CCC(CC2)[C@@H]1Nc1nc(-c2c[nH]c3c(F)cc(F)cc23)ncc1F,120,inactive,> 50000,22,75,,,,,,
NC(=O)c1nc(F)cnc1O,,,,,,> 3,16800,> 6,35700,,
CCOC(=O)C1=C[C@@H](OC(CC)CC)[C@H](NC(C)=O)[C@@H](N)C1 [OSELTAMIVIR],,,,31,,,,,,> 4130,38
Cc1cc(F)c2[nH]cc(-c3ncc(F)c(N[C@H]4C5CCC(CC5)[C@@H]4C(=O)O)n3)c2c1,120,,26000,22,,25,4,75,11,1490,
O=C(O)[C@H]1C2CCC(CC2)[C@@H]1Nc1nc(-c2c[nH]c3c(F)cc(Cl)cc23)ncc1F,170,,> 50000,53,,28,21,83,47,> 485,
N#Cc1cc(F)c2[nH]cc(-c3ncc(F)c(N[C@H]4C5CCC(CC5)[C@@H]4C(=O)O)n3)c2c1,80,,13000,43,,59,11,97,19,> 612,
